# Screens from PubChem.
# Sampled rows, rich in hits. Any-hit rate of the full collection: about 1.8%.
# GalR3 antag = blocks the human galanin receptor 3; O60755; 360,000 tested, 0.44% active; HEK293 GalR3-CNG cAMP membrane potential fluorescence; galR3 body fused to GalR1 C-terminus; inhibition, % at 3 µM;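 active = inhibition above the screen-wide average plus 3 SD, cut at about 13% in these data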;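 also: forskolin and galanin both at EC90 stimulate the cells; cAMP rise reported by CNG channel membrane potential dye signal; 0% = forskolin plus galanin with DMSO and 100% = forskolin alone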
# Target sequence (O60755 1-299 limits assumed): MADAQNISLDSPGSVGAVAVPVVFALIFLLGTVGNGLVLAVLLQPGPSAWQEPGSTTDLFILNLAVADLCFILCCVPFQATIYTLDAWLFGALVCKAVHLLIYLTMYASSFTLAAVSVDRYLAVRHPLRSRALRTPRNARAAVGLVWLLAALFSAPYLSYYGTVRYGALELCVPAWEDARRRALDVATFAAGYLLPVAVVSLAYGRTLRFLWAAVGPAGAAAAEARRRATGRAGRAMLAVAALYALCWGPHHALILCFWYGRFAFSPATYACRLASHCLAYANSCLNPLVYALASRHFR
# Rev-erbA mod = modulates human Rev-erb alpha binding to DNA. Rev-erbα–FITC-DNA binding, fluorescence polarization, 90 min. activity, % at 10 µM. 370,000 tested, 0.79% active. AID 1259318;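 active = activity above about 14%, limit read from the data; passing the limit was not always enough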;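 also: 0% = DMSO wells with 35 nM protein and 100% = DMSO wells with 750 nM protein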
# PG9 binder = PG9 antibody binding by small molecule; TR-FRET gp120-PG9 antibody binding; inhibition, % at 6.7 µM; 360,000 tested, 0.43% active; in the data active = inhibition above about 8.5%
# NR2E3 ag-1 = activates human photoreceptor nuclear receptor NR2E3 | Q9Y5X4 | GST-NR2E3/biotin-RetCOR TR-FRET, 1536-well | inhibition of corepressor binding, % at 4.78 µM | 320,000 tested, 0.12% active | AID 2300;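 active = percent inhibition above the cutoff of mean plus 3 SD of all tested compounds, set per screening campaign, cut at about 20% in these data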;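 also: 0% = DMSO wells and 100% = biotin wells as full block of FRET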
# Target sequence (Q9Y5X4 whole entry, looked up): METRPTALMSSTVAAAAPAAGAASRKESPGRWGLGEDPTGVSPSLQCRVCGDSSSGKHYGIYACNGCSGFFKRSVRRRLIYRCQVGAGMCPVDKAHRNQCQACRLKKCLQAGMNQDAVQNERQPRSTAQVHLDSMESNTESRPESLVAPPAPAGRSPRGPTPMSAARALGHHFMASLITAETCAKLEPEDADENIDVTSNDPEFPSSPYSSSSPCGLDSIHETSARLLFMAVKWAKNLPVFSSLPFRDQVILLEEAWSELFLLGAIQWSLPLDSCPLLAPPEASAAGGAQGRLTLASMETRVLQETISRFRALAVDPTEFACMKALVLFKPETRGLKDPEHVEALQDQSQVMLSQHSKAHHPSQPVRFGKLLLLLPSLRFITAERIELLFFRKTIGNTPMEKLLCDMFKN
#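 Material – GST-tagged NR2E3 plus biotinylated RetCOR corepressor · Quantity – NR2E3 fusion 1.35 nM · Times – 5 h incubation at 4 °C · Medium – pH 7.5 Tris-based buffer · Technique – TR-FRET, Eu(K)-anti-GST donor, streptavidin-D2 acceptor, ex 340, em 617/671 nm · Benchmarks – high control biotin, low control 0.6% DMSO · Format – 1536-well plates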
# NR2E3 ag-2 = activates human NR2E3 receptor. Q9Y5X4. CHO-S Gal4-NCOR/VP16-NR2E3 two-hybrid, luciferase. inhibition of corepressor binding, % at 3.98 µM. 360,000 tested, 0.35% active. AID 602229;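 active = inhibition above the mean of all tested compounds plus 3 SD, cut at about 70% in these data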;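 also: 0% = DMSO with NR2E3 transfected cells and 100% = cells lacking NR2E3 construct; higher means lower luciferase signal from less NR2E3 corepressor binding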
# PG9 binder conf = confirmation of small molecules binding HIV-1 gp120 antibody PG9 | shares compounds with PG9 binder | TR-FRET PG9 antibody binding, biochemical | inhibition, % at 6.7 µM | 1,500 tested, 90% active | AID 651571; in the data active = inhibition above about 9%
# PGV04 counter = counter-screen for PG9 binders: binding control antibody PGV04. TR-FRET PGV04 antibody-gp120 binding, biochemical. shares compounds with PG9 binder. 1,500 tested, 95% active. inhibition, % at 6.7 µM. AID 651604; in the data active = inhibition above about 9.5%
# PG9 binder DR = small molecules binding HIV-1 gp120 antibody PG9 | shares compounds with PG9 binder | TR-FRET PG9 antibody-gp120 binding inhibition | IC50, µM | 95 tested, under 10 active | AID 651848; in the data active = IC50 below about 10 µM
# PGV04 DR counter = binds control antibody PGV04 in PG9 counter-screen; TR-FRET binding to control antibody PGV04; shares compounds with PG9 binder; IC50, µM; 95 tested, 20% active
# PG126 binding DR = PG126 binding, dose response counter-screen | shares compounds with PG9 binder | TR-FRET binding to antibody PG126, counterscreen | IC50, µM | 95 tested, 20% active
# The depositor's hits bear a star; . = no result given. Rule as the data show it, unless noted: active = IC50 below about 9 µM; inactive = the rest.
SMILES,GalR3 antag,Rev-erbA mod,PG9 binder,NR2E3 ag-1,NR2E3 ag-2,PG9 binder conf,PGV04 counter,others
COc1ccc(-c2nc3c(c(=O)[nH]c(=O)n3Cc3ccccc3)n2CCO)cc1,-0.3,0.5,-0.9,0.2,1.2,.,.,
S=c1nc[nH]c2c1cnn2-c1ccccc1,-7.5,10.9,16.9*,5.4,-29.9,7.3,6.7,PG9 binder DR=>67.1;PGV04 DR counter=>67.1;PG126 binding DR=>67.1
COc1ccc(CNC(=O)CN(C(=O)c2cc3sccc3n2C)C2CCCC2)cc1,-3.0,3.3,12.6*,-0.5,-18.7,11.4*,14.2*,
OCC1OC(n2cnc3c(=S)nc[nH]c32)C(O)C1O (centres undefined),.,-2.7,.,.,.,.,.,
COc1cc(OC)c(C2Nc3cccc4cccc(c34)N2)c(OC)c1,-11.7,-10.5,11.9*,.,24.0,6.2,12.0*,
N#Cc1c(Cl)nc(-c2ccncc2)nc1-c1ccccc1,-7.4,5.6,0.8,2.9,-24.4,.,.,
CCOC(=O)C1CCN(C(c2cc3c(C)ccc(C)c3[nH]c2=O)c2nnnn2C2CCCCC2)CC1 (centres undefined),-2.8,3.5,-0.1,5.4,-19.2,.,.,
CCCC1CCC2(CC1)CCC2OC(=O)Nc1c(OC)cccc1OC (centres undefined),.,-8.9,.,.,.,.,.,
COC(=O)c1cccc(C23CC4(C2)[C@H](CN(C)[C@@H]4c2ccccc2)C3c2ccc(C(F)(F)F)cc2)c1 (some centres undefined),-4.7,8.3,-0.7,0.2,8.5,.,.,
CC1CCCC(NC(=O)COC(=O)c2ccccc2Sc2ccccc2C#N)C1C (centres undefined),1.1,20.7,11.7*,4.5,-19.7,28.6*,47.6*,
CON(C)S(=O)(=O)c1ccc2c(c1)N(Cc1ccc(C)cc1)C(=O)C1CCCN21 (centres undefined),-4.3,12.5,10.3*,7.0,-12.8,18.6*,26.6*,
CC(=O)Nc1sc(C)c(C)c1C(=O)OCC(=O)Nc1ccccc1,-6.3,-1.8,-2.8,4.2,-38.0,.,.,
Nc1c(C(=O)NCc2ccccc2)sc2nc(N3CCOCC3)c3c(c12)CCCC3,3.4,7.1,10.3*,11.5,4.9,8.6*,15.6*,
Cc1ccc(C(=O)C2=C(O)C(=O)N(c3ncccn3)C2c2ccc(F)cc2)o1 (centres undefined),1.5,6.3,16.0*,4.6,17.7,18.1*,27.5*,
Cc1nc2ccc(F)cc2cc1C(=O)Nc1ccc(Cl)c(Cl)c1,-5.9,12.0,22.2*,4.2,6.9,23.9*,32.3*,
O=C(O)c1ccccc1NC(=S)NC(=O)c1sc2ccccc2c1Cl,1.0,8.2,9.8*,5.1,-60.7,16.8*,18.6*,
CCCCCC(=O)N/N=C(\C)c1ccccn1,-5.0,1.9,-2.6,3.8,-16.5,.,.,
CCC[C@H]1[C@@H](NC(=O)c2cccc(Cl)c2)CC[C@@]23CCCN2C(=O)CCC[C@@H]13,.,0.6,.,.,.,.,.,
Cc1ccc2cc(CN(c3ccccc3C)S(=O)(=O)c3ccccc3)c(=O)[nH]c2c1,0.9,-1.0,13.5*,1.7,-17.0,26.2*,44.6*,
O=c1ccc2cc(S(=O)(=O)N3CCN(c4ccccc4F)CC3)ccc2[nH]1,.,-2.1,0.4,1.1,22.6,.,.,
CNC(=O)CN(CCN(CCN(CC(=O)O)CC(=O)NC)CC(=O)O)CC(=O)O,.,-0.8,.,.,.,.,.,
COc1cccc(C2/C(=C(\O)c3ccc(OC)c(OC)c3)C(=O)C(=O)N2c2cc(C)on2)c1 (centres undefined),-4.6,1.0,14.2*,7.8,-33.7,24.6*,33.7*,
O=C(CCCCC(=O)NCCCc1ccccc1)NCCCc1ccccc1,-6.2,3.8,-2.5,4.2,-14.2,.,.,
Cn1c(C(=O)N2CCN(c3nc4ccccc4s3)CC2)cc2sccc21,-5.1,9.6,13.8*,0.0,-16.1,20.2*,30.6*,
Cc1csc2c(=O)sc(NC(=O)c3cccs3)nc12,-2.5,12.7,63.7*,-1.6,-6.3,65.8*,87.8*,
SMILES,GalR3 antag,Rev-erbA mod,PG9 binder,NR2E3 ag-1,NR2E3 ag-2,PG9 binder conf,PGV04 counter,others
O=C(Nc1nc(=O)c2ccccc2s1)c1ccccc1,-2.1,22.9,29.5*,4.9,-30.7,51.5*,69.4*,
COC(=O)C/C=C/[C@H](C)[C@@H](NC(=O)C(F)(F)F)c1ccccc1Br,.,0.5,.,.,.,.,.,
Cc1ccc(NC(=O)CSc2nnc(-c3ccncc3)n2C)cc1C,-3.7,4.1,17.2*,-0.6,5.4,15.2*,39.9*,
O=C(Cc1c(Cl)cccc1Cl)Nc1ccncc1Cl,-4.4,1.3,-0.7,3.9,22.2,.,.,
O=C(CSc1nn(-c2ccccc2)c(=S)s1)Nn1cnnc1,-4.2,3.9,-1.5,-4.3,-11.5,.,.,
Cc1ccc(C(=O)C2=C(O)C(=O)N(c3ncccn3)C2c2ccccc2F)o1 (centres undefined),-6.2,-1.0,13.6*,6.2,1.2,25.0*,32.3*,
O=C1NC(=O)C(CSc2ccccc2)(c2ccccc2)N1 (centres undefined),-6.2,5.8,-1.4,.,-6.0,.,.,
CCCN1C(=O)/C(=C/c2ccc(N3CCOCC3)cc2)NC1=S,-7.6,13.8,-4.8,-3.5,4.4,.,.,
CCCC(=O)Nc1nnc(-c2cccc(OCC)c2)s1,-2.7,7.6,15.9*,8.1,-12.5,22.2*,38.6*,
COc1ccccc1C1/C(=C(\O)c2ccc3c(c2)OCCO3)C(=O)C(=O)N1Cc1cccnc1 (centres undefined),-3.5,7.3,13.9*,7.2,-35.2,11.9*,17.6*,
COc1ccc(NC(=O)CN2C(=O)C(c3ccccc3)=NC23CCCCCC3)cc1,-0.7,-1.4,-2.5,1.2,-31.9,.,.,
O=C(Nc1cccnc1)c1cc(-c2cccnc2)nc2ccc(Br)cc12,2.7,3.1,5.1,-2.1,4.4,.,.,
Nc1ccc2c(c1)C(=O)c1ccccc1-2,-7.2,-1.9,-13.3,-11.0,-11.9,.,.,
Cc1nc(N)c(C#N)c(-c2cccnc2)c1-c1ccccc1,-7.6,2.0,6.0,1.9,3.9,.,.,
O=C1C(=O)N(Cc2cccnc2)C(c2cccc(O)c2)/C1=C(\O)c1ccc2c(c1)OCCO2 (centres undefined),1.4,0.8,9.0*,7.2,-53.1,10.5*,20.3*,
CCC[C@H]1[C@@H](OC(=O)NCc2cccnc2)CC[C@@]23CCCN2C(=O)CCC[C@@H]13,.,-5.1,.,.,.,.,.,
